# In ChEMBL document CHEMBL3244285, “Hypotensive phospholipids. Some stable analogues of Darmstoff” (J Med Chem, 1978):
# The source made the active and inactive calls. The rule behind the calls is not given here.
# Columns and labels:
# Rattus norvegicus [1] = assay: Toxicity in awake normotensive rat assessed as heart rate at 2 mg/100 g, iv measured within 2 mins (reference value: 420/min); type: organism-based; conditions: in vivo
# Rattus norvegicus [2] = assay: Hypotensive activity in awake normotensive rat assessed as decrease in mean blood pressure at 2 mg/100 g, iv measured within 2 mins in presence of beta-adrenergic inhibitor propranolol; type: functional, organism-based
# Rattus norvegicus [3] = assay: Toxicity in awake normotensive rat assessed as decrease in heart rate at 2 mg/100 g, iv measured within 2 mins in presence of beta-adrenergic inhibitor propranolol; type: organism-based; conditions: in vivo
# [4] = Stability of the compound in 0.9% sodium chloride solution at 5 degC measured within 1 hr; type: physicochemical
# Procedure, shortened: (§1)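 Solution stability was tested by storing drug solutions in 0.9% NaCl at 5 °C. At the stated storage times the stored solutions were given iv to catheterized, unrestrained normotensive rats, and blood pressure and heart-rate responses were re-measured by arterial strain gauge.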
# Rattus norvegicus [5] = assay: Toxicity in awake normotensive rat assessed as decrease in heart rate at 1 mg/100 g, iv measured for 10 mins; type: organism-based; conditions: in vivo
# Procedure, shortened: (§2)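 Chronically catheterized, unrestrained normotensive rats received iv drug in 0.9% NaCl through the venous catheter. Heart rate was followed continuously on chart records from the arterial strain-gauge trace, from the moment of injection for at least 10 min.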
# Rattus norvegicus [6] = assay: Hypotensive activity in awake normotensive rat assessed as mean blood pressure at 2 mg/100 g, iv measured within 2 mins (reference value: 125 mmHg); type: functional
# Rattus norvegicus [7] = assay: Hypotensive activity in awake normotensive rat assessed as mean blood pressure at 1 mg/100 g, iv measured within 2 mins (reference value: 125 +/- 16 mmHg); type: functional
# Rattus norvegicus [8] = organism: Rattus norvegicus; assay: Toxicity in spontaneous hypertensive rat model assessed as bradycardia measured after 48 hrs; type: organism-based; conditions: in vivo
# Rattus norvegicus [9] = assay: Hypotensive activity in awake normotensive rat assessed as decrease in mean blood pressure at 1 mg/100 g, iv measured within 2 mins in presence of beta-adrenergic inhibitor propranolol; type: functional, organism-based
# Rattus norvegicus [10] = assay: Toxicity in awake normotensive rat assessed as decrease in heart rate at 2 mg/100 g, iv measured for 10 mins; type: organism-based; conditions: in vivo; procedure, shortened: as §2
# Rattus norvegicus [11] = assay: Toxicity in awake normotensive rat assessed as heart rate at 1 mg/100 g, iv measured within 2 mins (reference value: 430 +/- 50/min); type: organism-based; conditions: in vivo
# Rattus norvegicus [12] = organism: Rattus norvegicus; assay: Hypotensive activity in spontaneous hypertensive rat model measured after 48 hrs; type: functional, organism-based
# Rattus norvegicus [13] = assay: Toxicity in awake normotensive rat assessed as cardiac arrest at 4 mg/100 g, iv measured within 2 mins; type: organism-based; conditions: in vivo
# Rattus norvegicus [14] = assay: Toxicity in awake normotensive rat assessed as decrease in heart rate at 1 mg/100 g, iv measured within 2 mins in presence of beta-adrenergic inhibitor propranolol; type: organism-based; conditions: in vivo
# Rattus norvegicus [15] = assay: Hypotensive activity in awake normotensive rat assessed as mean blood pressure at 1 mg/100 g, iv measured within 2 mins (reference value: 130 +/- 6.9 mmHg); type: functional
# [16] = Stability of the compound in 0.9% sodium chloride solution at 5 degC measured after 72 hrs; type: physicochemical; procedure, shortened: as §1
# Rattus norvegicus [17] = assay: Toxicity in awake normotensive rat assessed as heart rate at 1 mg/100 g, iv measured within 2 mins (reference value: 450 +/- 57/min); type: organism-based; conditions: in vivo
# Rattus norvegicus [18] = assay: Toxicity in awake normotensive rat assessed as heart rate at 1 mg/100 g, iv measured within 2 mins (reference value: 430 +/- 40/min); type: organism-based; conditions: in vivo
# Rattus norvegicus [19] = assay: Hypotensive activity in awake normotensive rat assessed as mean blood pressure at 1 mg/100 g, iv measured within 2 mins (reference value: 115 +/- 17 mmHg); type: functional
# [20] = Stability of the compound in 0.9% sodium chloride solution at 5 degC measured after 24 hrs; type: physicochemical; procedure, shortened: as §1
Stability [4],Stability [16],Stability [20],SMILES,heart rate (Rattus norvegicus [1]) [beats/min],Activity (Rattus norvegicus [2]),Activity (Rattus norvegicus [3]),Activity (Rattus norvegicus [5]),Activity (Rattus norvegicus [6]) [mmHg],Activity (Rattus norvegicus [7]) [mmHg],Activity (Rattus norvegicus [8]),Activity (Rattus norvegicus [9]),Activity (Rattus norvegicus [10]),heart rate (Rattus norvegicus [11]) [beats/min],Activity (Rattus norvegicus [12]),Activity (Rattus norvegicus [13]),Activity (Rattus norvegicus [14]),Activity (Rattus norvegicus [15]) [mmHg],heart rate (Rattus norvegicus [17]) [beats/min],heart rate (Rattus norvegicus [18]) [beats/min],Activity (Rattus norvegicus [19]) [mmHg]
Unstable,–,–,CCCCCCCCCCCCCCCC1OCC(COP(=O)([O-])O)O1.[Na+] (stereo unspecified),250,Active,Toxic,Toxic,100,100,Toxic,Active,Toxic,310,Active,Toxic,Toxic,–,–,–,–
–,Stable,–,CCCCCCCCCCCCCCCC1CCC(COP(=O)([O-])O)C1.[Na+] (stereo unspecified),–,–,–,Toxic,–,–,–,Active,–,–,–,–,Toxic,120,375,–,–
–,–,Stable,CCCCCCCCCCCCCCCC1CCC(COP(=O)([O-])O)O1.[Na+] (stereo unspecified),–,–,–,Toxic,–,–,–,Active,–,–,–,–,Toxic,–,–,350,100
